Assay outcomes: PubChem BioAssay, several laboratories
Compounds with a hit are over-represented: about 2% of the library has one in this group of screens.
PAD4 inh – PAD4 (human) enzyme inhibition; Q9UM07; actives 0.41% (n = 330,000); inhibition, % at 6.36 µM; recombinant PAD4, RCA probe fluorescence polarization;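 active = percent inhibition above a cutoff equal to the mean of all tested compounds plus 3 SD, cut at about 15% in these data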;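 note: 0% = PAD4 with RCA probe and DMSO and 100% = probe without PAD4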
Apaf1 inhib – blocks human Apaf-1 apoptosome activity | O14727 | reconstituted apoptosome caspase-3 activity, DEVD-Rh110 fluorescence | inhibition, % at 20 µM | actives 0.71% (n = 330,000) | AID 489030; active = inhibition of at least 40% at 20 µM;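 note: plate controls were DMSO wells for no effect and DEVD-CHO caspase inhibitor wells for full effect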
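Material: biochemical Apaf-1 apoptosome reconstitution. Medium: Hepes buffer, pH 7.5. Also added: cytochrome c activation, bis-DEVD rhodamine 110 substrate. Timing: 30 min compound preincubation, 50 min activation, room temperature. Measured by: rhodamine 110 fluorescence at Ex 480/Em 540 nm.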
UCH37 inh – blocks the human deubiquitinase UCH37; purified proteasome/UCH37, Ub-AMC cleavage fluorescence; inhibition, % (concentration not given with the values); actives 0.33% (n = 330,000); Q9Y5K5; AID 588478;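 active = mean inhibition over replicate wells above about 20%, limit read from the data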;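 note: 0% = compound-free wells with enzyme and 100% = wells lacking proteasome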
Target sequence (Q9Y5K5 whole entry, looked up): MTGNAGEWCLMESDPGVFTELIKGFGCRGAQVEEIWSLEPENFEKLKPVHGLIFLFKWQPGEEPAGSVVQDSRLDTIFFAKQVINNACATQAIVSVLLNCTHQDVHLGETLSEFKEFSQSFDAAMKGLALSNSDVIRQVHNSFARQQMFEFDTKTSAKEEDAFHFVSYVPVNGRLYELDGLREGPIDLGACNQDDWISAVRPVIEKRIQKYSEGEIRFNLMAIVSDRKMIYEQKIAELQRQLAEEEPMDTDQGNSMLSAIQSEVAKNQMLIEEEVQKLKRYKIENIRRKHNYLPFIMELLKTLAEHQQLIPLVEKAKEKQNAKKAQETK
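Test system – human UCH37 enzyme supplied as purified proteasome complex · Incubation – 30 min preincubation with enzyme, 25 min cleavage at room temperature · Detection – AMC fluorescence from Ub-AMC cleavage, excitation 355 nm, emission 460 nm · Benchmarks – no-proteasome wells (full inhibition) and compound-free wells (no inhibition)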
GSTO1 inh – GSTO1 inhibition, counter-screen for RBBP9 inhibitors | P78417 | recombinant GSTO1, activity-based probe fluorescence polarization | inhibition, % at 5.96 µM | actives 1.1% (n = 300,000) | AID 1974;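 active = inhibition above the campaign mean inhibition plus 3 SD, cut at about 35% in these data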;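 note: 0% = GSTO1-1 with DMSO and 100% = wells lacking GSTO1-1 enzyme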
Target sequence (P78417 whole entry, looked up): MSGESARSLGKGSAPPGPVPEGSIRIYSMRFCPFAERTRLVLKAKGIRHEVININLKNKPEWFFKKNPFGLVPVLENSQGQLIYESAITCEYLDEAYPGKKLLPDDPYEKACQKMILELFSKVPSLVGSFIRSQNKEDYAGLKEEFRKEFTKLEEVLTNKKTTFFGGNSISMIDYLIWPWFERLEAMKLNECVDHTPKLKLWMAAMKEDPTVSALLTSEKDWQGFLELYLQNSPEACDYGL
PP5 inh – inhibitors of human protein phosphatase 5 (PP5). P53041. actives 0.18% (n = 320,000). purified PP5c, OMFP substrate fluorescence. inhibition, % at 6.7 µM;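 active = inhibition above the campaign's mean inhibition across all tested compounds plus 3 SD, cut at about 9.5% in these data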;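 note: 0% = DMSO only and 100% = 100 µM cantharidin control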
CTSL1 counter – blocks F. hepatica cathepsin L1 in PFM18AAP counter-screen; recombinant F. hepatica cathepsin L1, Z-Leu-Arg-MCA fluorescence; inhibition, % at 5.96 µM; AID 1906; actives 0.49% (n = 300,000);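 active = inhibition above the mean of all tested compounds plus 3 SD, set per screening campaign, cut at about 17% in these data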;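 note: 0% = plate median of test compound wells and 100% = 1 µM Z-Phe-Ala-diazomethylketone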
GSTO1 inh conf – GSTO1 (human) inhibition, confirmation | AID 2176 | inhibition, % at 5.96 µM | recombinant GSTO1, probe fluorescence polarization | actives 54% (n = 2,400) | shares compounds with GSTO1 inh;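 active = inhibition above the primary screen's cutoff, its mean inhibition plus 3 SD, cut at about 35% in these data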;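 note: loss of polarization as inhibitors block binding of rhodamine sulfonate ester activity probe; 0% = GSTO1 with DMSO and 100% = wells lacking GSTO1 enzyme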
Numbers without * were called inactive; nt = no result shown.

SMILES | PAD4 inh | Apaf1 inhib | UCH37 inh | GSTO1 inh | PP5 inh | CTSL1 counter | GSTO1 inh conf
CC(C)CNC(=O)NC1(C(F)(F)F)Oc2ccccc2O1 | -2 | -15 | 0 | 51* | 2 | 1 | 7
COc1ccccc1NC1=C(Cl)C(=O)N(c2ccccc2)C1=O | -4 | 23 | 2 | 12 | 4 | 1 | nt
c1ccc2c3c([nH]c2c1)-c1[nH]ncc1CC3 | 7 | 1 | -14 | 74* | 7 | 0 | 11
N#CC(=C=[N-])c1nc2ccccc2nc1-[n+]1ccccc1 | -4 | -13 | 6 | 64* | 1 | 0 | 37*
NC(=NOC(=O)c1ccccc1Cl)c1cccc([N+](=O)[O-])c1 | nt | nt | 3 | nt | nt | nt | nt
CNc1ccc(Br)cc(C(=O)/C=C/c2ccc3c(c2)OCO3)c1=O | -3 | 28 | 3 | 55* | -2 | 2 | 16
Cc1ccc(C=NNC(=O)Cn2nnc3ccccc32)o1 | nt | nt | 6 | nt | nt | nt | nt
Cc1ccc(C=NNc2nncn2N)cc1 | nt | nt | 5 | nt | nt | nt | nt
CC(=NOCC(=O)Nc1cc(C)cc(C)c1)c1ccc2c(c1)OCCO2 | nt | nt | 4 | nt | nt | nt | nt
Cc1oc2c(c1C(=O)NCc1cccnc1)C(=O)c1ccccc1C2=O | 10 | 86* | 22* | 60* | -1 | 31* | 48*
COc1ccccc1NC(=O)Cc1nnc(SCC(=O)NC2CCCC2)n1C | -6 | 9 | 1 | 2 | -1 | 0 | nt
N#CCC(=O)NN=Cc1cc(Br)ccc1OC/C=C/c1ccccc1 | nt | nt | 4 | nt | nt | nt | nt
CCN(CC)P(=O)(Nc1ccc(Br)cc1)c1c(C)nn(CCC#N)c1NC(=O)c1ccc(Cl)cc1 (configuration not stated) | -4 | 8 | 4 | 47* | 4 | 1 | 23
O=C(CSc1nnc(-c2ccccc2)n1-c1ccc(Cl)cc1)NN=Cc1ccccc1C(=O)O | nt | nt | 1 | nt | nt | nt | nt
COc1ccc(/C=C/C(=O)NCC(=O)NN=C(C)c2ccc(Cl)cc2)cc1 | nt | nt | 2 | nt | nt | nt | nt
C=C(C)Cc1c(C)nc(-c2ccccc2)[nH]c1=O | 1 | -5 | 1 | -4 | -5 | 26* | nt
O=C(O)COc1ccccc1C=NNc1ccc(S(=O)(=O)N2CCOCC2)cc1[N+](=O)[O-] | nt | nt | 23* | nt | nt | nt | nt
CC(=O)Nc1cccc(C(=O)Nc2ccccc2C(=O)O)c1 | 0 | 2 | 5 | 7 | -3 | 5 | nt
CCOC(=O)c1ccc(NC(=O)c2nc[nH]c2C(=O)N[C@@H](CC(C)C)C(=O)OC(C)(C)C)cc1 | 2 | 12 | 0 | -6 | 8 | 7 | nt
Cc1ccc(-c2nn(-c3ccccc3)cc2CO)cc1 | -3 | 10 | 2 | 1 | 1 | 1 | nt
Clc1ccccc1C1Nc2cccc3cccc(c23)N1 | -2 | 35 | 0 | 43* | 3 | -4 | 8
COC(=O)C1=C(C)N(CC2CCCO2)C(=O)/C1=C\c1ccc(O)cc1 (configuration not stated) | -4 | -6 | 5 | 43* | 4 | -1 | 1
C=CCN1C(=O)NC(c2ccccc2)(C(F)(F)F)S/C1=C(\C#N)c1nnc(N2CCOCC2)n1-c1ccccc1 (configuration not stated) | 1 | 3 | 8 | 43* | 3 | 3 | 58*
CCOC(=O)C(=NNc1ccccc1Cl)N1CCN(Cc2ccccc2)CC1 | nt | nt | 2 | nt | nt | nt | nt
O=C(CSc1n[nH]c(=O)[nH]c1=O)NN=Cc1ccccc1O | nt | nt | 2 | nt | nt | nt | nt
SMILES | PAD4 inh | Apaf1 inhib | UCH37 inh | GSTO1 inh | PP5 inh | CTSL1 counter | GSTO1 inh conf
O=C(CSc1n[nH]c(=O)[nH]c1=O)Nc1ccc2c(c1)C(=O)c1ccccc1C2=O | 1 | 6 | 12 | 61* | 0 | 0 | 78*
CC(CNc1ccccc1O)C(=O)O (configuration not stated) | -7 | -165 | 8 | 45* | 2 | -2 | 7
O=C(/C(=N/N=C/c1ccc(O)c(O)c1O)c1ccccc1)c1ccccc1 | -2 | 5 | nt | 50* | 4 | 1 | -4
COc1ccc(C=NNC(=O)c2ccccc2)cc1OS(=O)(=O)c1ccccc1 | nt | nt | 5 | nt | nt | nt | nt
COc1ccccc1/C=C\C=NNC(=O)c1ccco1 | nt | nt | -10 | nt | nt | nt | nt
CC(=NNC(=O)CNC(=O)c1ccncc1)c1ccc(C)cc1 | nt | nt | 3 | nt | nt | nt | nt
Cc1c(C#N)c(NC(=O)CCl)n(Cc2ccc(F)cc2)c1C | 1 | -1 | -2 | 81* | 1 | 12 | 96*
O=C(O)c1ccccc1N=Nc1c(O)[nH]c2ccc([N+](=O)[O-])cc12 | 0 | 14 | 13 | -4 | -1 | 0 | nt
S=C(NC1CCCC1)N1CCOCC1 | -1 | -5 | -1 | -4 | 0 | -4 | nt
C=CCOc1ccc(C=NO)cc1Cl | nt | nt | 3 | nt | nt | nt | nt
CC1(C)SC(=S)N(N=Cc2cccnc2)C1N(O)C(=O)NC1CCCCC1 (configuration not stated) | nt | nt | 4 | nt | nt | nt | nt
C=C1c2cccc(O)c2C(O)=C2C(=O)[C@]3(O)C(O)=C(C(N)=O)C(=O)[C@@H](N(C)C)[C@@H]3[C@@H](O)[C@H]12 | -10 | -3 | 2 | 63* | 1 | 0 | 70*
Cc1cc[n+](-c2nc3ccccc3nc2C(=C=[N-])C#N)cc1 | -27 | 17 | 2 | 47* | 3 | 4 | 35
CN(C)c1ccc(O)c2c1CC1CC3C(N(C)C)C(=O)C(C(N)=O)=C(O)[C@@]3(O)C(=O)C1=C2O (some centres not stated) | -3 | -1 | 1 | 48* | 1 | 4 | 20
N/C(=N/OC(=O)c1ccccc1Cl)c1ncc([N+](=O)[O-])s1 | 2 | 18 | nt | 47* | 2 | -3 | 12
Cn1c(=O)oc2cc(S(=O)(=O)NC3CCCCCCC3)ccc21 | 5 | -2 | 0 | 43* | -4 | -4 | 39*
CC1=NN(c2ccc(C(=O)O)cc2)C(=O)CC1 | 3 | -7 | 3 | 3 | 3 | -1 | nt
Cc1ccc(CC2S/C(=N/N=Cc3ccco3)NC2=O)cc1 (configuration not stated) | nt | nt | 5 | nt | nt | nt | nt
Cc1cc(C)n2c(=O)c3ccc(Cl)cc3nc2c1C#N | -10 | 10 | -43 | 53* | 0 | -1 | 2
Cc1ccc(-c2ccc(C=NNC(=O)CN3CCCC3)o2)cc1Cl | nt | nt | -2 | nt | nt | nt | nt
Cc1n[nH]c(=S)n1/N=C/c1c(O)ccc2ccccc12 | -7 | -5 | nt | 59* | 1 | 5 | 8
COc1ccc(/C=C2\SC(=O)NC2=S)cc1OC | -10 | 2 | 16 | 62* | 1 | -1 | 72*
